Calls of active or inactive are those of the source.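 How the source made its calls, unless noted: active means Her2 level under about 52% in both replicate screens, with viability over 70% of control (limit read from the data); inconclusive means Her2 under the limit in one screen only, or viability under 70%; inactive means Her2 level above the set limit.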
What was measured:
[1] = molecular target: Pantothenate synthetase (Mycobacterium tuberculosis (strain ATCC 25618 / H37Rv)) (UniProt P9WIL5); assay: Coupled enzyme confirmation of inhibitors against recombinant Mtb PanC (AID 375; call rule not given here;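 further: 0% = full reaction with vehicle and 100% = no enzyme background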); conditions: coupled enzyme assay; at 10 µM, stronger effect = higher value
[2] = Her2 expression decrease, cell viability multiplex – SKBR3 breast tumor cells, AlphaScreen, ATP viability, primary screen (AID 461); conditions: SKBR3 Her2 protein level, 18-24 h, measured here: SKBR3 viability, ATP luminescence, at 10 µM;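 on Her2 level: lower value means less Her2 protein in the cells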;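 on viability: percent of carrier control wells set as 100% viability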
[3] = molecular target: Receptor tyrosine-protein kinase erbB-2 (Homo sapiens) (UniProt P04626); assay: as above; conditions: 18-24 h, at 10 µM, stronger effect = lower value
[4] = reduced viability of SK-BR-3 breast cancer cells – cell-based, 24 h, human, pilot screen (AID 572;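 active means viability at or below 10% of carrier control in both of two separate runs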;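 further: compound exposure lasted between 18 and 24 h rather than exactly 24 h; 100% = carrier-treated control wells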); conditions: SK-BR-3 viability, CellTiter-Glo luminescence, at 10 µM, stronger effect = lower value
[5] = HUVEC growth inhibition – cell-based, human, primary screen (AID 575;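 active means viability at or below 30% in both replicate assays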;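 further: 100% = median of untreated cell wells with 0.1% DMSO on each plate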); conditions: HUVEC proliferation, CellTiter-Glo luminescence, 72 h; at 10 µM; stronger effect = lower value
Summary of the method: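 Test system: primary human umbilical vein endothelial cells; medium: endothelial basal medium with 2% FBS plus growth supplements; dosing: 10 µM compound only; times: 72 h treatment at 37 °C; signal: CTG luminescence; read-out: % viability relative to median vehicle-well signal on each plate; control set: vehicle and MePR control wells; plate: 384-well, collagen-coated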

[6] = H69AR cell proliferation blockers – human, duplicate replicates, primary screen (AID 580;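 active means viability at or under a set limit in both replicates, limit being median viability minus 3 SD, cut at about 48% in these data, passing the limit was not always enough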;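 further: 100% = mean luminescence of untreated wells and 0% = no signal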); conditions: H69AR lung tumor cells viability, ATP luminescence, 72 h; at 10 µM; stronger effect = lower value
[7] = MRP1 drug-resistance reversers in H69AR cells – cell-based, doxorubicin co-treatment, pilot screen (AID 601;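 active means viability loss from added drug above about 55%, and viability with drug at most 40%, in both replicates, limit read from the data, passing the limit was not always enough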); conditions: CellTiter-Glo, 72 h, at 10 µM; for differential viability (reversal): stronger effect = higher value
[8] = yeast transport mutant growth inhibition pilot in 384-well plates, post-Golgi transport modulator project (AID 636; in the data active means inhibition above about 31%); conditions: absorbance 615 nm, about 18 h, stronger effect = higher value
[9] = growth suppression of yeast trafficking mutant, preliminary HTS, modulators of trafficking downstream of Golgi apparatus project, 1536-format plate, OD 615 nm (AID 637; in the data active means inhibition above about 30%); conditions: yeast transport mutant growth, absorbance 615 nm, 18 h; stronger effect = higher value
[10] = H69AR cells + 2 uM doxorubicin, measured here: viability with 2 uM doxorubicin, stronger effect = lower value
[11] = H69AR cells, compound alone cytotoxicity

Chain of Receptor tyrosine-protein kinase erbB-2 (Homo sapiens) (P04626 whole entry, looked up): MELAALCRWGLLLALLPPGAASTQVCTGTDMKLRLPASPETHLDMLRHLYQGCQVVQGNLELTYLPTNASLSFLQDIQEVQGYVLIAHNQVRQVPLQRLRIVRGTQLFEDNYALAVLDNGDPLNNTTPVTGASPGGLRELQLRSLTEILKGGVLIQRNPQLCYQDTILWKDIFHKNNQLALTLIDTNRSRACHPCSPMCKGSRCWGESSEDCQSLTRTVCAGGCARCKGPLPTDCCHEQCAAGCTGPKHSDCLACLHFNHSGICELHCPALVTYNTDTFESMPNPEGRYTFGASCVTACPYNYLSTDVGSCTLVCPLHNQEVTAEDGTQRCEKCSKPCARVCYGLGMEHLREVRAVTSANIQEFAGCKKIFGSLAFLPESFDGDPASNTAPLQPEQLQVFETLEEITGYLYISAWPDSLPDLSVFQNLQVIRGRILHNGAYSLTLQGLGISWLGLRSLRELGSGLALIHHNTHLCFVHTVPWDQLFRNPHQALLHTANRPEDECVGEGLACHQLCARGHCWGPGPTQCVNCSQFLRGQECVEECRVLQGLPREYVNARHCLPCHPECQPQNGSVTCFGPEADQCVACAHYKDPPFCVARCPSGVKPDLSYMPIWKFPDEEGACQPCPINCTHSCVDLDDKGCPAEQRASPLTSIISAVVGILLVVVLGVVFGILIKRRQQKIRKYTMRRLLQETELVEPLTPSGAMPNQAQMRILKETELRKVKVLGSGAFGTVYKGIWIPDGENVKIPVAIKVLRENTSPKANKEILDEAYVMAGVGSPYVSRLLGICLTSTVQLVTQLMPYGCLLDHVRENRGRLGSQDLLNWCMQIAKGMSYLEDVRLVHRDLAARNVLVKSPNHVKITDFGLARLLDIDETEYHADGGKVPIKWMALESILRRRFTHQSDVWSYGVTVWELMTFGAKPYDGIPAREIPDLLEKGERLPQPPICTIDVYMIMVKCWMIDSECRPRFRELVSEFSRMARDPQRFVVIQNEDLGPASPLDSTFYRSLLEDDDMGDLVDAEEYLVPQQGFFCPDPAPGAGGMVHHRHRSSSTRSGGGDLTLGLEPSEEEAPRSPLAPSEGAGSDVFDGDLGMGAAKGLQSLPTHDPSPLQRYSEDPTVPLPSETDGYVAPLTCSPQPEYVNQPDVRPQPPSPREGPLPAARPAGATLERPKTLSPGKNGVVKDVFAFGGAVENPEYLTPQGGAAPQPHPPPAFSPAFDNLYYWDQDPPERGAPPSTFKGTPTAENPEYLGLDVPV
Chain of Pantothenate synthetase (Mycobacterium tuberculosis (strain ATCC 25618 / H37Rv)) (P9WIL5 whole entry, looked up): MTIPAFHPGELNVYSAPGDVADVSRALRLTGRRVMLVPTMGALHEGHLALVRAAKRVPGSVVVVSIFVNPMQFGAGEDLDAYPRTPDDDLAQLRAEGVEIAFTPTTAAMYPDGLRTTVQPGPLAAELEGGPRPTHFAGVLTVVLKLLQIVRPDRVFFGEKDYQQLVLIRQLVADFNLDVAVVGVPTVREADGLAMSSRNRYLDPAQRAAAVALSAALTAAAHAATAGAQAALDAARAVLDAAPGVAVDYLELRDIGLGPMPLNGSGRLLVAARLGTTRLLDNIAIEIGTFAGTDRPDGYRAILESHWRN

Structure (SMILES) | inhibition [1] | viability [2] [%] | Her2 level [3] | viability [4] | viability [5] | viability [6] | differential viability (reversal) ([7]; H69AR cells + 2 uM doxorubicin) | viability [7, 10] [%] | viability [7, 11] [%] | inhibition [8] | inhibition [9]
CC(C)(C)OC(=O)c1c(N)n(Cc2ccco2)c2nc3ccccc3nc12 | 3% (inactive) | 98.5 | 76% (inactive) | 98.5% (inactive) | 62.5% (inactive) | 65.4% (inactive) | -9.48% (inactive) | 74.8 | 65.4 | 0.79% (inactive) | -6.13% (inactive)
CCCCn1c(O)c(C=NC2CCCCC2N)c(=O)[nH]c1=O (centres undefined) | 0% (inactive) | 128 | 96.5% (inactive) | 128% (inactive) | 92.6% (inactive) | 79.3% (inactive) | 4.94% (inactive) | 74.4 | 79.3 | -2.6% (inactive) | 1.43% (inactive)
Cn1c(=O)cc(OCC(=O)N2CCN(C3CCCCC3)CC2)c2ccccc21 | 0% (inactive) | 87 | 88% (inactive) | 87% (inactive) | 82% (inactive) | 85.2% (inactive) | 3.09% (inactive) | 82.1 | 85.2 | -1.47% (inactive) | -1.15% (inactive)
O=C1C2CCCN2C(c2ccc(Cl)c(Cl)c2)N1c1ccccn1 (centres undefined) | 0% (inactive) | 128 | 102% (inactive) | 128% (inactive) | 107% (inactive) | 97.4% (inactive) | 11.4% (inactive) | 86 | 97.4 | -4.08% (inactive) | 1.77% (inactive)
Nc1ccc(C2(c3ccc(N)cc3)CN3CCC2CC3)cc1 | 0% (inactive) | 120 | 88% (inactive) | 120% (inactive) | 85.5% (inactive) | 106% (inactive) | 6.37% (inactive) | 100 | 106 | -5.75% (inactive) | 0% (inactive)
COc1ccc(C(=O)C(C)(C)NO)cc1 | 0% (inactive) | 108 | 100% (inactive) | 108% (inactive) | 99.9% (inactive) | 86.5% (inactive) | -2.28% (inactive) | 88.8 | 86.5 | -6.49% (inactive) | 0.48% (inactive)
Cc1nn(-c2ccccc2)c2c1CC1(C(=O)N(C)C(=O)N(C)C1=O)C1CCCCN21 (centres undefined) | 0% (inactive) | 97 | 114% (inactive) | 97% (inactive) | 91.7% (inactive) | 84.7% (inactive) | -12% (inactive) | 96.7 | 84.7 | -4.86% (inactive) | -2.13% (inactive)
CC(=O)N1CC(=O)Nc2ccc(Cl)cc2C1c1ccc(F)cc1 (centres undefined) | 0% (inactive) | 92.5 | 102% (inactive) | 92.5% (inactive) | 88.5% (inactive) | 97.5% (inactive) | 25.5% (inactive) | 72 | 97.5 | -3.29% (inactive) | -3.45% (inactive)
O=c1[nH]c(=O)n(CCc2ccccc2)c(O)c1C=NCCN1CCNCC1 | 6% (inactive) | 99 | 91.5% (inactive) | 99% (inactive) | 108% (inactive) | 93% (inactive) | 1.67% (inactive) | 91.3 | 93 | -1.58% (inactive) | 5.16% (inactive)
C=CCn1c(O)c(C(C)=Nc2ccc(N(CC)CC)cc2)c(=O)[nH]c1=O | 1% (inactive) | 102 | 105% (inactive) | 102% (inactive) | 62.6% (inactive) | 16.3% (active) | -63.3% (inactive) | 79.7 | 16.3 | -2.08% (inactive) | -8% (inactive)
CCOc1c(P(=S)(N(C)C)N(C)C)c(C)nn1-c1ccccc1 | 1% (inactive) | 83 | 120% (inactive) | 83% (inactive) | 98.6% (inactive) | 101% (inactive) | 17% (inactive) | 84.1 | 101 | -2.24% (inactive) | -11% (inactive)
O=c1[nH]c(=O)n(-c2ccc(F)cc2)c(O)c1C=Nc1ccccc1N1CCCC1 | 8% (inactive) | 97.5 | 105% (inactive) | 97.5% (inactive) | 73.9% (inactive) | 61.3% (inactive) | -6.94% (inactive) | 68.2 | 61.3 | -3.55% (inactive) | 3% (inactive)
C=CCn1c(O)c(C(C)=NCCCO)c(=O)[nH]c1=O | 0% (inactive) | 93 | 114% (inactive) | 93% (inactive) | 107% (inactive) | 94.3% (inactive) | 2.26% (inactive) | 92.1 | 94.3 | -4.94% (inactive) | -8.5% (inactive)
CCN1CCN(c2ncnc3ccc(Br)cc23)CC1 | 0% (inactive) | 100 | 110% (inactive) | 100% (inactive) | 59.2% (inactive) | 91.2% (inactive) | -8.96% (inactive) | 100 | 91.2 | -0.79% (inactive) | 5.25% (inactive)
